Laboratory results: ChEMBL document CHEMBL1155643, “Isolation of a novel protein tyrosine phosphatase inhibitor, 2-methyl-fervenulone, and its precursors from Streptomyces” (J Nat Prod, 2000)
The source made the active and inactive calls. The calls are words filed in the database; no cut-off is given here.

How the values were obtained:
Escherichia coli [1] = assay: Antimicrobial activity against Escherichia coli at 100 uM; format: functional, organism-based
Pseudomonas aeruginosa [2] = assay: Antimicrobial activity against Pseudomonas aeruginosa at 100 uM; format: functional, organism-based
[3] = Inhibition of protein tyrosine phosphatase LAR-D1 domain at 1 uM relative to control; design: scale not given: the % may be the effect or the level left
Procedure, shortened: (§1)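 Commercial phosphatase. pNPP dephosphorylation with 2 mM pNPP in 50 mM sodium acetate pH 5.5, 0.5 mg/mL BSA, 0.5 mM dithiothreitol, at 30 °C. Reactions stopped within the linear phase. Activity expressed as percent of the control without inhibitor. Mean of three separate enzyme preparations, each assayed in duplicate, ± S.D.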

Candida albicans [4] = assay: Antimicrobial activity against Candida albicans at 100 uM; format: functional, organism-based
Bos taurus = organism: Bos taurus; assay: Inhibition of calf intestinal alkaline phosphatase at 1 uM relative to control; design: scale not given: the % may be the effect or the level left
Procedure, shortened: (§2)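 Commercial enzyme acting on 2 mM pNPP in 50 mM sodium acetate with 0.5 mg/mL BSA and 0.5 mM DTT, at 30 °C, linear phase. pH 7 for CIP; pH 5.5 plus 2 mM Mn2+ for λPP. Percent of the no-inhibitor control. Three enzyme preparations, each in duplicate, ± S.D.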

Candida albicans [5] = assay: Antimicrobial activity against Candida albicans at 50 uM; format: functional, organism-based
[6] = Inhibition of protein tyrosine phosphatase epsilon D1D2 domain at 1 uM relative to control; design: scale not given: the % may be the effect or the level left
Procedure, shortened: (§3)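 Bacterially expressed, purified PTPα or PTPε. pNPP (2 mM) dephosphorylation in 50 mM sodium acetate pH 5.5 with 0.5 mg/mL BSA and 0.5 mM DTT, at 30 °C, stopped during the linear phase. Percent activity relative to the uninhibited control. Average of three enzyme preparations, each run in duplicate, ± S.D.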

[7] = molecular target: T1, Tyrosine-protein phosphatase non-receptor type 2 (Homo sapiens) (UniProt P17706); assay: Inhibition of TCPTP at 1 uM relative to control; design: scale not given: the % may be the effect or the level left; procedure, shortened: as §1
T1 sequence (whole entry): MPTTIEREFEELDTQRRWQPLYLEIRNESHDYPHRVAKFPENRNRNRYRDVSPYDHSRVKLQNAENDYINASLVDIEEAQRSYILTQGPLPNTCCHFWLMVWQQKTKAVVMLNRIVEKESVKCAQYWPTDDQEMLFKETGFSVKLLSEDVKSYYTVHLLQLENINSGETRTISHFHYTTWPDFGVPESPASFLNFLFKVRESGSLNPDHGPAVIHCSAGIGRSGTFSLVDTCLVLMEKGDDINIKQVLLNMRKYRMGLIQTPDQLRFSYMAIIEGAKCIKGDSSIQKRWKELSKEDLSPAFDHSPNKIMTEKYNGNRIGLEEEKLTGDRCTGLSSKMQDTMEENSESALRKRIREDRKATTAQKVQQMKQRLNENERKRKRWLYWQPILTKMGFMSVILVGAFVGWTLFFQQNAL

Proteus vulgaris [8] = assay: Antimicrobial activity against Proteus vulgaris at 50 uM; format: functional, organism-based
Curvularia [9] = assay: Antimicrobial activity against Curvularia sp. at 50 uM; format: functional, organism-based
Pseudomonas aeruginosa [10] = assay: Antimicrobial activity against Pseudomonas aeruginosa at 50 uM; format: functional, organism-based
Staphylococcus aureus [11] = assay: Antimicrobial activity against Staphylococcus aureus at 50 uM; format: functional, organism-based
Enterococcus faecalis [12] = assay: Antimicrobial activity against Enterococcus faecalis at 100 uM; format: functional, organism-based
Escherichia coli [13] = assay: Antimicrobial activity against Escherichia coli at 50 uM; format: functional, organism-based
Yersinia sp. = assay: Inhibition of Yersinia sp. protein tyrosine phosphatase yop at 1 uM relative to control; design: scale not given: the % may be the effect or the level left; procedure, shortened: as §1
[14] = tested on: Mycolicibacterium smegmatis; assay: Antimicrobial activity against Mycobacterium smegmatis at 100 uM; format: functional, organism-based
[15] = tested on: Mycolicibacterium smegmatis; assay: Antimicrobial activity against Mycobacterium smegmatis at 50 uM; format: functional, organism-based
Staphylococcus aureus [16] = assay: Antimicrobial activity against Staphylococcus aureus at 100 uM; format: functional, organism-based
[17] = molecular target: T2, Serine/threonine-protein phosphatase (Enterobacteria phage lambda) (UniProt P03772); assay: Inhibition of enterobactera phage lambda PP at 1 uM relative to control; design: scale not given: the % may be the effect or the level left; procedure, shortened: as §2
T2 sequence (whole entry): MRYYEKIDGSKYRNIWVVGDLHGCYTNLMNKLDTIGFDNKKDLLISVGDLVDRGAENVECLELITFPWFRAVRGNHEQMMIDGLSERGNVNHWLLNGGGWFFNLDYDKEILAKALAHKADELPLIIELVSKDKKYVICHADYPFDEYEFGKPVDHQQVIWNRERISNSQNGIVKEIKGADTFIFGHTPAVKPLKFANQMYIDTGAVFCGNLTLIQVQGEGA

[18] = Inhibition of protein tyrosine phosphatase CD45 domain at 1 uM relative to control; design: scale not given: the % may be the effect or the level left; procedure, shortened: as §1
[19] = Inhibition of protein tyrosine phosphatase alpha D1D2 domain at 1 uM relative to control; design: scale not given: the % may be the effect or the level left; procedure, shortened: as §3
Curvularia [20] = assay: Antimicrobial activity against Curvularia sp. at 100 uM; format: functional, organism-based
Enterococcus faecalis [21] = assay: Antimicrobial activity against Enterococcus faecalis at 50 uM; format: functional, organism-based
Proteus vulgaris [22] = assay: Antimicrobial activity against Proteus vulgaris at 100 uM; format: functional, organism-based

Cn1nc2c(nc1=O)c(=O)n(C)c(=O)n2C
Activity (Escherichia coli [1]): inactive
Activity (Pseudomonas aeruginosa [2]): inactive
Activity [3]: 17%
Activity (Candida albicans [4]): inactive
Activity (Bos taurus): 100%
Activity (Candida albicans [5]): inactive
Activity [6]: 17%
Activity [7]: 34%
Activity (Proteus vulgaris [8]): inactive
Activity (Curvularia [9]): inactive
Activity (Pseudomonas aeruginosa [10]): inactive
Activity (Staphylococcus aureus [11]): inactive
Activity (Enterococcus faecalis [12]): inactive
Activity (Escherichia coli [13]): inactive
Activity (Yersinia sp.): 10%
Activity [14]: inactive
Activity [15]: inactive
Activity (Staphylococcus aureus [16]): inactive
Activity [17]: 48%
Activity [18]: 15%
Activity [19]: 17%
Activity (Curvularia [20]): inactive
Activity (Enterococcus faecalis [21]): inactive
Activity (Proteus vulgaris [22]): inactive

Cn1nc2c(nc1=O)n(C)c(=O)n2C
Activity [3]: 97%
Activity (Bos taurus): 99%
Activity [6]: 99%
Activity [7]: 99%
Activity (Yersinia sp.): 95%
Activity [17]: 100%
Activity [18]: 96%
Activity [19]: 98%
